The list is not random: actives were taken first. Their share in the collection is about 3.9%.
697 NFkB inh: inhibitors of PMA/ionomycin-induced NF-kB reporter, 697 cells, primary screen, B-cell NF-kB inhibitor project, cell-based, luminescence, uHTS; inhibition, % at 4 µM; 330,000 tested, 0.33% active; 697 B-cell NF-kB luciferase reporter, 16 h; in the data active means inhibition above about 35%
CHOP inhibitor: inhibitors of CHOP promoter induction, primary screen, cell-based, unfolded protein response, luciferase reporter. CHO-K1 CHOP-promoter luciferase, tunicamycin-induced, 15-18 h. inhibition, % at 10 µM. 220,000 tested, 3.8% active. AID 2732, 2010;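 active means compounds that reduced the stress-induced luciferase reporter signal by more than about 70% of percent inhibition, limit read from the data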
XBP1 UPR activ: activators of adaptive XBP1 UPR arm, primary screen, cell-based, CHO-XBP1 luciferase reporter, luminescence, uHTS; IRE1-XBP1 UPR activation; percent of tunicamycin response, DMSO as zero; activation, % at 20 µM; 330,000 tested, 0.33% active;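 active means versus positive control, 20 µM dose yields 30% or more activation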
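Material – CHO cell line with stable XBP1 luciferase reporter · Buffer or medium – F12 plus 10% FBS · Compound – single point, 20 µM final compound, 1% DMSO · Schedule – 16-18 h cell attachment at 37 °C, then 6 h compound exposure · Signal – Steady-Glo luminescence read · Benchmarks – high control tunicamycin 10 µg/mL final, low control DMSO vehicle only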
Jurkat NFkB inh: inhibitors of induced NF-kB luciferase reporter, primary screen, TCR NF-kB activation inhibitor project, cell-based, luminescence, uHTS; Jurkat, PMA/ionomycin-induced NF-kB luciferase reporter; 330,000 tested, 0.53% active; inhibition, % at 4 µM; in the data active means inhibition above about 50%
CHOP UPR activ: activators of apoptotic CHOP UPR arm, primary screen, cell-based, CHO-CHOP luciferase reporter, luminescence, uHTS. UPR activation; percent of tunicamycin response over DMSO baseline. 330,000 tested, 0.34% active. activation, % at 10 µM;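 active means at 10 µM dose, activation of 40% or more, normalized to positive control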
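System: CHO CHOP reporter cells. Amount: 500 cells per well. Buffer or medium: F12 medium, 10% FBS. Compound dosing: one dose, 10 µM in 0.5% DMSO. Incubation: 6 h compound exposure at 37 °C after overnight seeding. Technique: Steady-Glo luciferase luminescence. Benchmarks: tunicamycin and DMSO controls.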
Gli-Sufu block: Gli-Sufu pathway antagonists, primary screen, luciferase luminescence, Sufu-KO-LIGHT cells, uHTS; Sufu-KO-LIGHT fibroblasts, Gli luciferase reporter luminescence; inhibition, % at 5 µM; 340,000 tested, 0.74% active; AID 588413, 2011;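 active means inhibition above about 55%, limit read from the data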
UPR CHOP confirm: activators of apoptotic CHOP UPR arm, confirmation, cell-based, CHO-CHOP luciferase reporter, single concentration. 1,000 tested, 64% active. activation, % at 10 µM. CHO-CHOP cells, CHOP-luciferase reporter luminescence; percent of tunicamycin response, DMSO as zero. shares compounds with CHOP UPR activ; in the data active means activation above about 33%
XBP1 UPR conf: IRE1-XBP1 UPR arm activators, confirmation, cell-based, CHO-XBP1 luciferase reporter, luminescence, single concentration; shares compounds with XBP1 UPR activ; activation, % at 20 µM; 1,000 tested, 63% active;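 active means reporter signal at least 30% of the positive control's activation in two or more of four replicate wells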
Each line names hits and unclear results; the compound was inactive in the other large screens (follow-up assays come after a bar, where shown).

Cc1ccc(N2CCN(c3ccc(NCc4nc5ccccc5n4C)cc3)CC2)cc1	XBP1 UPR activ 66, CHOP UPR activ 45 | UPR CHOP confirm 37 | XBP1 UPR conf 89
CCOc1cc(/C=N/NC(N)=S)cc(Br)c1OCc1ccccc1C	CHOP inhibitor 86.5, XBP1 UPR activ 60.8, CHOP UPR activ 68.7 | UPR CHOP confirm 40.9 | XBP1 UPR conf 60.4
CCc1cccc(CC)c1NC(=O)/C(C#N)=C/c1ccccc1C(F)(F)F	CHOP inhibitor 83.9, XBP1 UPR activ 70.3, CHOP UPR activ 71.1 | UPR CHOP confirm 72.5 | XBP1 UPR conf 33.8
Cc1cc(SCc2ccc(Br)cc2)nc(=O)[nH]1	none (no result: CHOP inhibitor)
Cc1ccc(C)c(N=Cc2c(O)c3ccccc3oc2=O)c1	XBP1 UPR activ 55.3, CHOP UPR activ 60.9 (no result: CHOP inhibitor) | UPR CHOP confirm 48.8 | XBP1 UPR conf 45.5
COC(=O)C1(C)NC(c2ccc(OC)cc2)C2C(=O)N(c3ccccc3)C(=O)C21 (stereo not drawn)	none (no result: CHOP inhibitor)
Cc1cccc(Nc2nnc(SCC(=O)NCC3CCCO3)s2)c1C (stereo not drawn)	none (no result: CHOP inhibitor)
COc1cc2nc(NC(=O)c3ccc(Cl)cc3)sc(=O)c2cc1OC	XBP1 UPR activ 67.6, CHOP UPR activ 46.9 (no result: CHOP inhibitor) | UPR CHOP confirm 50.0 | XBP1 UPR conf inactive
CC(OC(=O)c1cc(=O)[nH]c2ccccc12)C(=O)NC1CCCCC1C (stereo not drawn)	none (no result: CHOP inhibitor)
CC(=O)N1c2ccc(S(=O)(=O)N3CCC(C(=O)Nc4ccccn4)CC3)cc2CC1C (stereo not drawn)	none (no result: CHOP inhibitor)
O=P(CCc1ccccc1)(c1ccccc1)c1ccccc1	none (no result: 697 NFkB inh, CHOP inhibitor, XBP1 UPR activ, Jurkat NFkB inh, CHOP UPR activ)
CN1CCN(c2ccc(NC(=O)c3ccc(-c4ccc(Cl)cc4)o3)cc2)CC1	none (no result: CHOP inhibitor)
Cc1cc(C)nc(Sc2ncnc(N)c2[N+](=O)[O-])n1	CHOP inhibitor 102, CHOP UPR activ 95 | UPR CHOP confirm inactive
Cc1cccc2sc(NC(=O)c3cc(S(=O)(=O)N(C)C)ccc3N3CCCC3)nc12	XBP1 UPR activ 55, CHOP UPR activ 63 | UPR CHOP confirm 47 | XBP1 UPR conf 78
O=c1oc(CCCO)cc2ccc(/C=C/c3cccc([N+](=O)[O-])c3)cc12	XBP1 UPR activ 78.4, CHOP UPR activ 75.8 (no result: CHOP inhibitor) | UPR CHOP confirm inactive | XBP1 UPR conf 32.6
COc1ccc(-c2[nH]n(-c3ccc([N+](=O)[O-])cc3)c(=O)c2C=NCc2ccc(F)cc2)cc1	XBP1 UPR activ 52.6, CHOP UPR activ 42.2 | UPR CHOP confirm inactive | XBP1 UPR conf inactive
CC(=O)N1CC(C)Oc2ccc(S(=O)(=O)Nc3ccc(Cl)cn3)cc21 (stereo not drawn)	none (no result: CHOP inhibitor)
COc1ccc(/C=C/C(=O)c2ccc([N+](=O)[O-])o2)cc1OC	CHOP UPR activ 82 (no result: CHOP inhibitor) | UPR CHOP confirm inactive
CCOC(=O)C1=C(C)N=c2s/c(=C\c3cccc(OCC(=O)O)c3)c(=O)n2C1c1ccccc1OC (stereo not drawn)	none (no result: CHOP inhibitor, Gli-Sufu block)
CC1CCN(Cc2c(C(=O)N/N=C/c3ccc(C(C)(C)C)cc3)nnn2-c2nonc2N)CC1	XBP1 UPR activ 178, CHOP UPR activ 202 (no result: CHOP inhibitor) | UPR CHOP confirm 50 | XBP1 UPR conf 117
CCOc1cc(C2c3c(-c4ccccc4)n[nH]c3C(=O)N2c2ccc(C(=O)O)cc2)ccc1O (stereo not drawn)	CHOP UPR activ 45 | UPR CHOP confirm inactive
COc1ccc(N=Cc2c(O)c3ccccc3oc2=O)cc1	XBP1 UPR activ 102.4, CHOP UPR activ 128.3 | UPR CHOP confirm 67.5 | XBP1 UPR conf 38.4
O=C(NCc1ccccn1)c1cc2n(n1)C(C(F)(F)F)CC(c1ccco1)N2 (stereo not drawn)	none
c1ccc(-c2nc(NCc3ccco3)c3ccccc3n2)nc1	CHOP UPR activ 67 | UPR CHOP confirm inactive
Cc1ccc(S(=O)(=O)NCc2ccccc2)cc1C(=O)NC1CCC(C)CC1 (stereo not drawn)	none (no result: CHOP inhibitor)
CSc1nnc(NC(=O)c2nc(S(=O)(=O)Cc3ccccc3)ncc2Cl)s1	CHOP UPR activ 56 (no result: CHOP inhibitor) | UPR CHOP confirm 61
Cc1ccc(NC(=O)COc2ccc(/C=C3/SC(=Nc4ccccc4)N(Cc4cccnc4)C3=O)cc2)cc1	XBP1 UPR activ 63.1, CHOP UPR activ 84.1 | UPR CHOP confirm 151.8 | XBP1 UPR conf 59.9
Cc1ccc(C(=O)NCC#N)cc1	none
O=C(Nc1ccc(-c2nc3cc(NC(=O)c4cccs4)ccc3o2)cc1)c1cccs1	XBP1 UPR activ 148, CHOP UPR activ 195 | UPR CHOP confirm 202 | XBP1 UPR conf 324
Cc1cc(O)c(-c2cc(O)c(C)cc2O)cc1O	CHOP UPR activ 74 | UPR CHOP confirm 136
COc1ccc2cc1Oc1ccc(cc1)CC1c3c(cc(OC)c4c3Oc3cc5c(cc3O4)CCNC5C2)CCN1C (stereo not drawn)	XBP1 UPR activ 52.4, CHOP UPR activ 40.7 | UPR CHOP confirm 38.9 | XBP1 UPR conf 29.7
O=C(C[C@@H]1C/C=C/CC[C@H](Cc2ccc(F)cc2)C(=O)OC[C@@H](Cc2ccccc2)NC1=O)N[C@H](CO)Cc1ccccc1	XBP1 UPR activ 151.6, CHOP UPR activ 64.9 (no result: CHOP inhibitor) | UPR CHOP confirm inactive | XBP1 UPR conf 46.8
O=C(c1cn(-c2ccccc2)nc1-c1ccncc1)n1nnc2ccccc21	CHOP UPR activ 99 (no result: CHOP inhibitor) | UPR CHOP confirm inactive
O=C(N/N=C/c1ccc(F)cc1)c1cccc(NC(=O)c2ccccc2Cl)c1	none (no result: CHOP inhibitor)
C/C(=N\NC1=NCCN1)c1ccccc1	none
COc1ccc(CCN2CC(C(=O)OCC(=O)NC(C)c3cccc(Cl)c3)CC2=O)cc1OC (stereo not drawn)	none (no result: CHOP inhibitor)
Cc1onc(-c2ccccc2)c1C(=O)Nc1nc2c(s1)CCCC2	none
Cc1ccc(C(=O)Nc2ccccc2C(=O)NCc2cccnc2)cc1	none (no result: CHOP inhibitor)

Source: PubChem (several laboratories)
